Tests used:
Canis familiaris [1] = assay: Tissue concentration in dog blood 0.5 hr after iv administration; assay type: functional, Canis lupus familiaris
Method in brief: (§1)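 Dogs given ³H tracer (92–100 μCi) as iv cephalic-vein bolus in 2.0 mL sterile acetate buffer pH 4.5; 1–3 dogs per time point. Killed 30 min (or 24 h) later by iv pentobarbital; duplicate tissue samples oxidized and liquid-scintillation counted with background and efficiency correction. Expressed as % kg dose/g; ratio = left ventricle to blood.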

Canis familiaris [2] = assay: Tissue concentration in dog blood 24 hr after iv administration; assay type: functional, Canis lupus familiaris
Method in brief: (§2)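 Dogs (one to three per time point) received bolus cephalic vein injection of 92–100 μCi ³H tracer in 2.0 mL sterile acetate buffer pH 4.5; sacrificed 30 min or 24 h later by iv sodium pentobarbital. Duplicate organ samples oxidized and liquid-scintillation counted with background/efficiency correction; % kg dose/g ± SEM; heart ratio uses left ventricle/blood.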

Canis familiaris [3] = assay: Tissue concentration in dog heart 0.5 hr after iv administration; assay type: functional, Canis lupus familiaris; method in brief: as §2
Canis familiaris [4] = assay: Tissue concentration in dog heart 24 hr after iv administration; assay type: functional, Canis lupus familiaris; method in brief: as §2
Canis familiaris [5] = assay: Tissue concentration in dog left ventricle to blood ratio 0.5 hr after iv administration; assay type: functional, Canis lupus familiaris; method in brief: as §1
Canis familiaris [6] = assay: Tissue concentration in dog liver 0.5 hr after iv administration; assay type: functional, Canis lupus familiaris; method in brief: as §1
Canis familiaris [7] = assay: Tissue concentration in dog liver 24 hr after iv administration; assay type: functional, Canis lupus familiaris; method in brief: as §2
Canis familiaris [8] = assay: Tissue concentration in dog lung 0.5 hr after iv administration; assay type: functional, Canis lupus familiaris; method in brief: as §2
Canis familiaris [9] = assay: Tissue concentration in dog lung 24 hr after iv administration; assay type: functional, Canis lupus familiaris; method in brief: as §2
Canis familiaris [10] = assay: Tissue concentration in dog spleen 0.5 hr after iv administration; assay type: functional, Canis lupus familiaris; method in brief: as §2
Canis familiaris [11] = assay: Tissue concentration in dog spleen 24 hr after iv administration; assay type: functional, Canis lupus familiaris; method in brief: as §2
Rattus norvegicus [12] = species: Rattus norvegicus; assay: Percentage change in thallium-201 in right ventricle of sympathectomized rat, pretreated with 6-hydroxydopamine; assay type: functional, Heart right ventricle
Method in brief: (§3)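 Female Sprague-Dawley rats (200–300 g) given 6-hydroxydopamine HBr 100 mg/kg ip, freshly made in saline, 5 days before tracer; controls got vehicle. Thallium-201 (23–28 μCi) iv via femoral vein; decapitated 90 min later; tissue radioactivity counted; N = 6. Value is % change in treated versus control tissue concentration.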

Rattus norvegicus [13] = species: Rattus norvegicus; assay: Percentage change in thallium-201 in spleen of sympathectomized rat, pretreated with 6-hydroxydopamine; assay type: functional; method in brief: as §3
Rattus norvegicus [14] = species: Rattus norvegicus; assay: Percentage change in thallium-201 in blood of sympathectomized rat, pretreated with 6-hydroxydopamine; assay type: functional; method in brief: as §3
Rattus norvegicus [15] = species: Rattus norvegicus; assay: Percentage change in thallium-201 in left ventricle of sympathectomized rat, pretreated with 6-hydroxydopamine; assay type: functional, Heart left ventricle; method in brief: as §3
Rattus norvegicus [16] = species: Rattus norvegicus; assay: Percente change in thallium-201 concentration in left atrium of sympathectomized rat, pretreated with 6-hydroxydopamine; assay type: functional, Cardiac atrium; method in brief: as §3
Rattus norvegicus [17] = species: Rattus norvegicus; assay: Percent change in thallium-201 concentration in right atrium of sympathectomized rat, pretreated with 6-hydroxydopamine; assay type: functional, Cardiac atrium; method in brief: as §3
Canis familiaris [18] = assay: Tissue concentration in dog left ventricle to blood ratio 24 hr after iv administration; assay type: functional, Canis lupus familiaris; method in brief: as §2
Canis familiaris [19] = species: Canis familiaris; assay: Normalized FMR Concentration in anterior wall of heart of phenol treated canine myocardium; assay type: functional, Canis lupus familiaris
Method in brief: (§4)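 Mongrel dogs, LV anterior epicardium (LAD region) painted with 88% phenol in ethanol (v/v); 4–7 days later FMR iv, killed 1 h post by pentobarbital/KCl overdose. LV cut into ~1 cm transverse slices, then radial segments, gamma counted; % kg dose/g normalized to highest-activity segment (atria = 100%). Affected area = mean of three lowest contiguous segments in each of two midbasal slices; controls N = 3, treated N = 5.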

Canis familiaris [20] = species: Canis familiaris; assay: Normalized FMR Concentration in posterior wall of heart of phenol treated canine myocardium; assay type: functional, Canis lupus familiaris; method in brief: as §4
Canis familiaris [21] = assay: Tissue concentration in dog liver after iv administration; assay type: functional, Canis lupus familiaris
Method in brief: (§5)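 Mongrel dogs (two female, 15.0 and 18.6 kg, 0.45 mCi; two male, 2.0 mCi) given FMR as iv cephalic-vein bolus in 2.0 mL sterile 0.15 M acetate buffer, pH 4.5. Killed 1 h later by iv pentobarbital; tissues washed in saline, blotted, weighed, gamma counted 1 min. Expressed as % kg dose/g, N = 4 (muscle, pancreas, kidney N = 2).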

Canis familiaris [22] = assay: Tissue concentration in dog adrenal medulla after iv administration; assay type: functional, Canis lupus familiaris; method in brief: as §5
Canis familiaris [23] = assay: Tissue concentration in dog blood after iv administration; assay type: functional, Canis lupus familiaris; method in brief: as §5
Canis familiaris [24] = assay: Tissue concentration in dog kidney after iv administration; assay type: functional, Canis lupus familiaris; method in brief: as §5
Canis familiaris [25] = assay: Tissue concentration in dog left atrium after iv administration; assay type: functional, Canis lupus familiaris, Cardiac atrium; method in brief: as §5
Canis familiaris [26] = assay: Tissue concentration in dog left ventricle after iv administration; assay type: functional, Canis lupus familiaris, Heart left ventricle; method in brief: as §5
Canis familiaris [27] = assay: Tissue concentration in dog lung after iv administration; assay type: functional, Canis lupus familiaris; method in brief: as §5
Canis familiaris [28] = assay: Tissue concentration in dog muscle after iv administration; assay type: functional, Canis lupus familiaris; method in brief: as §5
Canis familiaris [29] = assay: Tissue concentration in dog pancreas after iv administration; assay type: functional, Canis lupus familiaris; method in brief: as §5
Canis familiaris [30] = assay: Tissue concentration in dog right atrium after iv administration; assay type: functional, Canis lupus familiaris, Cardiac atrium; method in brief: as §5
Canis familiaris [31] = assay: Tissue concentration in dog right ventricle after iv administration; assay type: functional, Canis lupus familiaris, Heart right ventricle; method in brief: as §5
Canis familiaris [32] = assay: Tissue concentration in dog spleen after iv administration; assay type: functional, Canis lupus familiaris; method in brief: as §5
Canis familiaris [33] = assay: Tissue concentration of the compound in dog adrenal cortex after iv administration; assay type: functional, Canis lupus familiaris; method in brief: as §5
Canis familiaris [34] = assay: Tissue concentration in dog heart after iv administration; assay type: functional, Canis lupus familiaris
Canis familiaris [35] = assay: Tissue concentration in dog left ventricle to blood ratio after iv administration; assay type: functional, Canis lupus familiaris; method in brief: as §5
Canis familiaris [36] = assay: Tissue concentration in dog thyroid after iv administration; assay type: functional, Canis lupus familiaris, Thyroid gland

[3H][C@](O)(CN)c1ccc(O)c(O)c1 [[3H]NOREPINEPHRINE]
[3H] concentration (Canis familiaris [1]): 0.04 % kg dose g-1 | [3H] concentration (Canis familiaris [2]): 0.017 % kg dose g-1 | [3H] concentration (Canis familiaris [3]): 0.74 % kg dose g-1 | [3H] concentration (Canis familiaris [4]): 0.16 % kg dose g-1 | [3H] concentration (Canis familiaris [5]): 19 | [3H] concentration (Canis familiaris [6]): 0.27 % kg dose g-1 | [3H] concentration (Canis familiaris [7]): 0.09 % kg dose g-1 | [3H] concentration (Canis familiaris [8]): 0.18 % kg dose g-1 | [3H] concentration (Canis familiaris [9]): 0.03 % kg dose g-1 | [3H] concentration (Canis familiaris [10]): 0.81 % kg dose g-1 | [3H] concentration (Canis familiaris [11]): 0.52 % kg dose g-1 | Change (Rattus norvegicus [12]): -92% | Change (Rattus norvegicus [13]): -71% | Change (Rattus norvegicus [14]): -20% | Change (Rattus norvegicus [15]): -85% | Change (Rattus norvegicus [16]): -92% | Change (Rattus norvegicus [17]): -94% | [3H] concentration (Canis familiaris [18]): 9

CC(N)C(O)c1cc(O)ccc1F (centres undefined)
[3H] concentration (Canis familiaris [19]): 14.5 % kg dose g-1 | [3H] concentration (Canis familiaris [20]): 53.8 % kg dose g-1 | [3H] concentration (Canis familiaris [21]): 0.33 % kg dose g-1 | [3H] concentration (Canis familiaris [22]): 9.89 % kg dose g-1 | [3H] concentration (Canis familiaris [23]): 0.04 % kg dose g-1 | [3H] concentration (Canis familiaris [24]): 0.41 % kg dose g-1 | [3H] concentration (Canis familiaris [25]): 1.54 % kg dose g-1 | [3H] concentration (Canis familiaris [26]): 1.24 % kg dose g-1 | [3H] concentration (Canis familiaris [27]): 0.26 % kg dose g-1 | [3H] concentration (Canis familiaris [28]): 0.07 % kg dose g-1 | [3H] concentration (Canis familiaris [29]): 0.6 % kg dose g-1 | [3H] concentration (Canis familiaris [30]): 1.44 % kg dose g-1 | [3H] concentration (Canis familiaris [31]): 0.89 % kg dose g-1 | [3H] concentration (Canis familiaris [32]): 0.69 % kg dose g-1 | [3H] concentration (Canis familiaris [33]): 0.59 % kg dose g-1

CC(N)C(O)c1ccc(I)c(O)c1 (centres undefined)
[3H] concentration (Canis familiaris [21]): 0.5 % kg dose g-1 | [3H] concentration (Canis familiaris [22]): 0.45 % kg dose g-1 | [3H] concentration (Canis familiaris [23]): 0.04 % kg dose g-1 | [3H] concentration (Canis familiaris [34]): 0.17 % kg dose g-1 | [3H] concentration (Canis familiaris [35]): 4 % kg dose g-1 | [3H] concentration (Canis familiaris [27]): 0.25 % kg dose g-1 | [3H] concentration (Canis familiaris [32]): 0.26 % kg dose g-1 | [3H] concentration (Canis familiaris [36]): 0.2 % kg dose g-1

CC(N)C(O)c1cc(O)ccc1I (centres undefined)
[3H] concentration (Canis familiaris [21]): 0.49 % kg dose g-1 | [3H] concentration (Canis familiaris [22]): 0.2 % kg dose g-1 | [3H] concentration (Canis familiaris [23]): 0.05 % kg dose g-1 | [3H] concentration (Canis familiaris [34]): 0.05 % kg dose g-1 | [3H] concentration (Canis familiaris [35]): 1 % kg dose g-1 | [3H] concentration (Canis familiaris [27]): 0.26 % kg dose g-1 | [3H] concentration (Canis familiaris [32]): 0.08 % kg dose g-1 | [3H] concentration (Canis familiaris [36]): 0.06 % kg dose g-1
